In article PMC7671694 (Pharmaceutical Biology, 2020):
Entries after “also recorded” stand apart in the source; their conditions may differ.

Assays:
Format in all cases: in vivo, Swiss male mice
[1] = tested on: scopolamine-induced memory impairment in mice; test: Y-maze test in scopolamine-treated mice; details: scopolamine 1.5 mg/kg i.p. alone; compared with control group; p < 0.01
Outline: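 Swiss male mice, n = 10/group. Test compound p.o. in saline 1 h before, scopolamine 1.5 mg/kg i.p. 30 min before a 10-min session. Arm entry means all four legs inside. Alternation (%) = alternations/(total entries − 2) × 100; entries serve as locomotor index. Arms cleaned with 10% ethanol. One-way ANOVA, Tukey; mean ± SEM.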

[2] = tested on: scopolamine-induced memory impairment in mice; test: Novel object recognition test; details: test phase
Outline: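 Swiss male mice, n = 10/group. Test compound (5, 10 or 15 mg/kg) p.o. in saline 1 h before, scopolamine 1.5 mg/kg i.p. 30 min before. Box is 45 × 45 × 50 cm; 5-min sample phase, then 5-min test 24 h later with one object replaced. Nose/forepaw contact is scored as exploration, normalized to total exploration time. Repeated-measures two-way ANOVA, Tukey; mean ± SEM.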

[3] = tested on: scopolamine-induced memory impairment in mice; test: Morris water maze; details: scopolamine 1.5 mg/kg i.p. alone
Outline: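 Swiss male mice, n = 10/group. Test compound p.o. in saline 1 h before, scopolamine 1.5 mg/kg i.p. 30 min before each session. Training runs over 6 days, 4 trials/day about 2 min apart, maximum 1 min per trial, then 10 s on the platform if not found. Day 7 probe without platform. Mean ± SEM; repeated-measures two-way ANOVA (training), one-way ANOVA (probe), Tukey.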

[4] = training trials, day 1 to day 6

SMILES | spontaneous alternation (%) [1] | normalized time exploring novel object versus familiar object ([2]; scopolamine 1.5 mg/kg i.p. alone, p > 0.05) | time spent in the target quadrant ([3]; probe trial day 7, compared with control group) | escape latency [3, 4] | travel (swimming) distance [3, 4] | normalized time exploring novel object versus familiar object ([2]; 5 mg/kg p.o. + scopolamine 1.5 mg/kg i.p., p < 0.001)
CN1[C@@H]2C[C@@H](OC(=O)[C@H](CO)c3ccccc3)C[C@H]1[C@@H]1O[C@@H]12 [scopolamine] | significantly lower; also recorded: significantly decreased | no statistically significant difference | significantly lower; also recorded: decreased | no significant differences | no significant differences | –
COc1cc2c(cc1OC)C(=O)C(CC1CCN(Cc3ccccc3)CC1)C2 (stereo not drawn) [donepezil] | – | – | – | – | – | significantly longer
